Assays:
[1] = Rate of decomposition in presence of 10 mM glutathione (GSH); format: ADME
Procedure, shortened: (§1)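 Phenol red acidification (560 nm) was run in 1 mM potassium phosphate, pH 7.4, 37 °C, with 10 mM GSH added and 1 mM drug. Rates assumed 2 H⁺ released per mol during GSH-initiated decomposition. HCl calibration was done in the GSH-containing mixture. The relative rate is the GSH rate divided by the buffer-alone rate.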

[2] = Rate of decomposition in presence of CD-1 mouse serum; format: ADME
Procedure, shortened: (§2)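 Hydrolysis was followed by phenol red acidification (560 nm) at pH 7.4, 37 °C, in weak phosphate buffer containing 2% CD-1 mouse serum. Serum came from female CD-1 mice bled by cardiac puncture: blood from 3 mice was pooled, clotted 30 min at 37 °C, centrifuged, and kept on ice ≤6 h. HCl calibration was done in the serum mixture. The relative rate is the serum rate divided by the buffer rate.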

[3] = Initial rate of decomposition (1 mM) in 1 mM potassium phosphate buffer; format: ADME; conditions: 1000 µM
Procedure, shortened: (§3)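 Decomposition was followed at 37 °C, pH 7.4, by phenol red (20 mg/L) acidification at 560 nm in 1 mM potassium phosphate. Drug was at 1 mM final, added from a DMSO stock. Rates were calculated as 3 H⁺ per mol for acyl compounds, calibrated with HCl standards. The relative rate is the acyl compound rate divided by the reference tris(sulfonyl) rate.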

[4] = system: L1210; test: Average percent change in body weight against L1210 leukemia in mice at 10 mg/kg; format: functional, Mus musculus
Procedure, shortened: (§4)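 L1210 leukemia, 10⁵ cells ip per recipient mouse (cells from ip passage in CD₂F₁ donors plus culture). Drug ip in 100% DMSO, ≤0.025 mL, once daily ×6 starting 24 h after implantation; groups of 5 mice (5–10 per group per footnote). Toxicity read-out: average percent change in body weight from onset to termination of therapy; vehicle-treated tumor-bearing controls included.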

[5] = system: Mus musculus; test: Compound was tested for percent cures (60-day survivors) in mice at 10 mg/kg; format: functional
Procedure, shortened: (§5)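 L1210 leukemia was passaged in donor CD2F1 mice. Each recipient mouse received 10⁵ cells. Drug was given ip in 100% DMSO once daily for 6 days, starting 24 h after implantation, at 5–20 mg/kg. Groups were 5–10 mice, with vehicle controls. %T/C = mean survival treated/control × 100, excluding cures. Cures = 60-day survivors. Body-weight change during therapy was taken as toxicity.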

[6] = system: Mus musculus; test: Average survival time of treated/control mice X 100 was determined at 10 mg/kg; format: functional; procedure, shortened: as §5
[7] = Relative rate of decomposition is the rate of decomposition of acyl compound to that of rate of decomposition of compound; format: ADME; procedure, shortened: as §3
[8] = system: L1210; test: Average percent change in body weight against L1210 leukemia in mice at 60 mg/kg; format: functional, Mus musculus
[9] = system: Mus musculus; test: Compound was tested for percent cures (60-day survivors) in mice at 60 mg/kg; format: functional
[10] = system: L1210; test: Average percent change in body weight against L1210 leukemia in mice at 20 mg/kg; format: functional, Mus musculus; procedure, shortened: as §4
[11] = system: Mus musculus; test: Compound was tested for percent cures (60-day survivors) in mice at 20 mg/kg; format: functional; procedure, shortened: as §5
[12] = system: Mus musculus; test: Average survival time of treated/control mice X 100 was determined at 20 mg/kg; format: functional; procedure, shortened: as §5
[13] = Relative rate of decomposition is the rate of decomposition in the presence of 10 mMGSH/rate of decomposition in buffer alone; format: ADME; procedure, shortened: as §1
[14] = Relative rate of decomposition is the rate of decomposition in the presence of 2% serum/rate of hydrolysis in buffer alone.; format: ADME; procedure, shortened: as §2
[15] = system: B16; test: Optimal Antitumor Effect was expressed as T-C against B16 i.d. leukemia in mice (i.p.) 100 mg/kg; format: functional, Mus musculus; conditions: route intraperitoneal
[16] = system: M5076; test: Optimal Antitumor Effect was expressed as % T-C against M5076, sc leukemia in mice (i.v.) 36 mg/kg; format: functional, Mus musculus; conditions: route intravenous
Procedure, shortened: (§6)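 Second M5076 sc experiment in C57BL/6 mice: drug iv in 100% DMSO, fixed 10 μL, every other day ×5 from day 1; eight mice/group. Outputs: %T/C (median survival ratio) and T − C growth delay to 1 g tumor, treated minus control.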

[17] = system: M5076; test: Optimal Antitumor Effect was expressed as T-C against M5076, sc leukemia in mice (i.v.) 40 mg/kg; format: functional, Mus musculus; conditions: route intravenous
Procedure, shortened: (§7)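 M5076 reticulum cell sarcoma sc in C57BL/6 mice (fragment passage); drug iv in 10% DMSO in saline, 0.01 mL/g, every other day ×5 from day 1; eight mice/group. %T/C from median survival ratio; T − C = difference in median days for treated vs untreated tumors to reach 1 g.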

[18] = system: M5076; test: Optimal Antitumor Effect was expressed as % T/C against M5076, sc leukemia in mice (i.v.) 20 mg/kg; format: functional, Mus musculus; conditions: route intravenous; procedure, shortened: as §7
[19] = system: M5076; test: Optimal Antitumor Effect was expressed as % T/C against M5076, sc leukemia in mice (i.v.) 36 mg/kg; format: functional, Mus musculus; conditions: route intravenous; procedure, shortened: as §6
[20] = system: L1210; test: Average percent change in body weight against L1210 leukemia in mice at 7.5 mg/kg; format: functional, Mus musculus; procedure, shortened: as §4
[21] = system: M109; test: Optimal Antitumor Effect was expressed as T-C against M109, sc leukemia in mice (i.v.) 30 mg/kg; format: functional, Mus musculus; conditions: route intravenous
Procedure, shortened: (§8)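 M109 lung carcinoma implanted sc (fragments passaged in Balb/c mice); drug iv in 10% DMSO in saline, 0.01 mL/g, every third day ×4 starting day 1. Eight mice/group, ≥3 dose levels. Read-outs: %T/C from median survival, and T − C = difference in median days for treated vs untreated tumors to reach 1 g (1 mm³ = 1 mg).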

[22] = system: M109; test: Optimal Antitumor Effect was expressed as T-C against M109, sc leukemia in mice (i.v.) 48 mg/kg; format: functional, Mus musculus; conditions: route intravenous
[23] = system: M109; test: Optimal Antitumor Effect was expressed as T-C against M109, sc leukemia in mice (i.v.) 60 mg/kg; format: functional, Mus musculus; conditions: route intravenous; procedure, shortened: as §8
[24] = system: M109; test: Optimal Antitumor Effect was expressed as % T/C against M109, ip leukemia in mice (i.p.) 60 mg/kg; format: functional, Mus musculus; conditions: route intraperitoneal
Procedure, shortened: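 M109 lung carcinoma ip in Balb/c-passaged line; drug ip every third day ×4 from day 1, as fine suspension in 10% DMSO in carboxymethylcellulose with Tween 80 (0.5 mL). Eight mice/group, ≥3 dose levels. %T/C = median survival treated/control ×100; deaths before day 10 counted as toxic.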

[25] = system: M109; test: Optimal Antitumor Effect was expressed as % T/C against M109, sc leukemia in mice (i.v.) 30 mg/kg; format: functional, Mus musculus; conditions: route intravenous; procedure, shortened: as §8
[26] = system: M109; test: Optimal Antitumor Effect was expressed as % T/C against M109, sc leukemia in mice (i.v.) 32 mg/kg; format: functional, Mus musculus; conditions: route intravenous
[27] = system: M109; test: Optimal Antitumor Effect was expressed as % T/C against M109, sc leukemia in mice (i.v.) 60 mg/kg; format: functional, Mus musculus; conditions: route intravenous; procedure, shortened: as §8
[28] = system: Mus musculus; test: Compound was tested for percent cures (60-day survivors) in mice at 7.5 mg/kg; format: functional; procedure, shortened: as §5
[29] = system: Mus musculus; test: Average survival time of treated/control mice X 100 was determined at 7.5 mg/kg; format: functional; procedure, shortened: as §5
[30] = system: P388; test: Optimal Antitumor Effect was expressed as cures/total against P388, ip, leukemia in mice (i.p.) 200 mg/kg; 3/6; format: functional, Mus musculus; conditions: route intraperitoneal

SMILES	Rate of decomposition [1]	Rate of decomposition [2]	Rate of decomposition [3]	Body weight [4] [%]	Cures [5] [%]	Relative rate of decomposition [7]	Relative rate of decomposition [13]	Relative rate of decomposition [14]	other results
CCCC(=O)N(N(CCCl)S(C)(=O)=O)S(C)(=O)=O	10.3 (nM of drug) min-1 ml-1	0.34 (nM of drug) min-1 ml-1	<= 0.1 (nM of drug) min-1 ml-1	0	20	–	–	–	T/C [6]: 207%
CS(=O)(=O)N(CCCl)N(S(C)(=O)=O)S(C)(=O)=O	–	–	9.58 (nM of drug) min-1 ml-1	–	–	1	–	–	Body weight [8]: -7.2%; Cures [9]: 100%
CC(C)(C)C(=O)N(N(CCCl)S(C)(=O)=O)S(C)(=O)=O	11 (nM of drug) min-1 ml-1	0.78 (nM of drug) min-1 ml-1	<= 0.1 (nM of drug) min-1 ml-1	–	–	–	–	–	Body weight [10]: 0%; Cures [11]: 60%; T/C [12]: 302%
CCC(=O)N(N(CCCl)S(C)(=O)=O)S(C)(=O)=O	12.8 (nM of drug) min-1 ml-1	0.45 (nM of drug) min-1 ml-1	<= 0.1 (nM of drug) min-1 ml-1	-6.4	90	–	–	–	T/C [6]: 217%
COCC(=O)N(N(CCCl)S(C)(=O)=O)S(C)(=O)=O	147 (nM of drug) min-1 ml-1	8.57 (nM of drug) min-1 ml-1	2.9 (nM of drug) min-1 ml-1	-8.4	100	0.3	50.6	3	–
CS(=O)(=O)N(CCCl)N(C(=O)c1ccccc1)S(C)(=O)=O	227 (nM of drug) min-1 ml-1	7.86 (nM of drug) min-1 ml-1	1.02 (nM of drug) min-1 ml-1	–	–	0.11	223	7.7	Body weight [10]: -7.7%; Cures [11]: 20%; T/C [12]: 160%
CC(=O)N(N(CCCl)S(C)(=O)=O)S(C)(=O)=O	14.5 (nM of drug) min-1 ml-1	0.89 (nM of drug) min-1 ml-1	0.24 (nM of drug) min-1 ml-1	–	–	0.03 (nM of drug) min-1 ml-1	60.3	3.7	T-C [15]: 12 days; T-C [16]: 20.8 days; T-C [17]: 18.3 days; T/C [18]: 156%; T/C [19]: 122%; Body weight [20]: 1%; T-C [21]: 10.5 days; T-C [22]: 14.5 days; T-C [23]: 3 days; T/C [24]: 231%; T/C [25]: 128%; T/C [26]: 136%; T/C [27]: 133%; Cures [28]: 80%; T/C [29]: 341%; Cures/total [30]: 3
